Published values gathered from unrelated publications.
Compare with care: the assays were run in different laboratories.
CDK13: Cyclin-dependent kinase 13 (CDK13, Homo sapiens, UniProt Q14004)
G protein-coupled receptor 88: G protein-coupled receptor 88 (Homo sapiens, UniProt Q9GZN0)
Cnr2: Cannabinoid receptor 2 (Cnr2, Mus musculus, UniProt P47936)
PRKAA1: 5'-AMP-activated protein kinase catalytic subunit alpha-1 (PRKAA1, Homo sapiens, UniProt Q13131)

CCN1CCN(Cc2ccc(C(=O)Nc3ccc(C)c(Oc4ccc5c(c4)CC(=O)N5)c3)cc2C(F)(F)F)CC1
remaining binding (CDK13; binding, competition with immobilised ligand; 1 µM): 100%

CCC[C@H](C)COc1ccc([C@@H](CO)C(=O)N[C@H](C)c2ccccc2)cc1
Emax (G protein-coupled receptor 88; cAMP, agonist, TR-FRET; CHO): 97%

COc1ncccc1-c1cnn2ccc(N3CCN(C(=O)OC(C)C)CC3)nc12
remaining binding (CDK13; binding, competition with immobilised ligand; 1 µM): 95%

CCOC(=O)C(CC)(CCCSCCOCCOCCOCCOCCNC(=O)OC(C)(C)C)NC(=O)c1ccc(C2CC2)c(Cc2ccc(F)cc2)n1 (stereo not drawn)
Emax (Cnr2; cAMP, agonist): 84%

C#Cc1n[nH]c2c(-c3cn([C@@H](C)c4ccccn4)c(=O)[nH]c3=O)cc(F)cc12
inhibition (Protein kinase C theta type (PRKCQ, Homo sapiens, UniProt Q04759); enzyme activity, inhibitor; 0.1 µM): 13.6%

CC[C@@H](C)COc1ccc([C@@H](CO)C(=O)N[C@H](C)c2ccccc2)cc1
Emax (G protein-coupled receptor 88; cAMP, agonist, TR-FRET): 96%

CC(C)C[C@H](NC(=O)[C@H]1O[C@@H]1C(=O)O)C(=O)NCCCCN=C(N)N
inhibition (Procathepsin L (CTSL, Homo sapiens, UniProt P07711); enzyme activity, inhibitor; 500 pM): 13%

CCCCCOc1ccc([C@@H](CO)C(=O)N[C@H](C)c2ccccc2)cc1
Emax (G protein-coupled receptor 88; cAMP, agonist, TR-FRET; CHO): 103%

CCOC(=O)[C@](CC)(CCC[S+]([O-])CCOCCOCCNC(=O)OC(C)(C)C)NC(=O)c1ccc(C2CC2)c(Cc2ccc(F)cc2)n1 (stereo partly drawn)
Emax (Cnr2; cAMP, agonist): 79%

Nc1ncc(-c2nc(N3CCOCC3)nc(N3CCOCC3)n2)c(C(F)F)n1
remaining binding (Mitogen-activated protein kinase kinase kinase kinase 5 (MAP4K5, Homo sapiens, UniProt Q9Y4K4); binding, competition with immobilised ligand; 10 µM): 100%

CCCC#Cc1ccc([C@@H](CO)C(=O)N[C@H](C)c2ccccc2)cc1
Emax (G protein-coupled receptor 88; cAMP, agonist, TR-FRET): 92%

Cn1cc(-c2cccc(N3CCc4c(sc5c4CC(C)(C)C5)C3=O)c2CO)cc(Nc2ccncn2)c1=O
inhibition (Sphingosine kinase 2 (SPHK2, Homo sapiens, UniProt Q9NRA0); enzyme activity, inhibitor; 1 µM): -1%

Cc1nn(C)cc1-c1nc2c(N3CCN(Cc4ccc(Cl)cc4)CC3)c(Cl)cnc2[nH]1
remaining binding (PRKAA1; binding, competition with immobilised ligand; 1 µM): 2.4%

Cn1cc(-c2cc(F)cc(N3CCn4c(cc5c4CCCC5)C3=O)c2CO)cc(Nc2ccc(N3CCN(C4COC4)CC3)cn2)c1=O
inhibition (PRKAA1; enzyme activity, inhibitor; 0.1 µM): 0%

Cc1nc2c(=O)n(C)c(=O)nc-2n(C)n1
ΔTm (Protein disulfide-isomerase (P4HB, Homo sapiens, UniProt P07237); thermal stability, DSF; 10 µM): -2.94 °C
